# Shown are actives, neighbours in structure and some others; about 4.6% of the full set was active somewhere.
# OX1R antag-1 – OX1R (HCRTR1) antagonists, primary screen, fluorescence, CHO/OX1R cells, Fluo-8 calcium, orexin A; actives 0.43% (n = 330,000); inhibition, % at 5 µM; Fluo-8 calcium fluorescence;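 active means inhibition above its plate's threshold, mean inhibition of all tested compounds on the plate plus 3 SD, cut at about 37% in these data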;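 further: 0% = orexin A challenge wells and 100% = SB-334867-A antagonist wells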
# OX1R antag-2 – antagonists of human orexin 1 receptor (OX1R). Orexin/Hypocretin receptor type 1 (Homo sapiens), O43613. OX1R-expressing cells, FRET antagonist read-out. inhibition, % at 6.6 µM. actives 1.8% (n = 330,000); in the data active means inhibition mostly above about 38%, no sharp cut-off; inactive means mostly below about 40%;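 further: 0% = agonist challenge alone and 100% = reference antagonist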
# GPR7 antag – GPR7 receptor antagonists, primary screen, cell-based, fluorescence, single concentration. AID 1861, 2009. actives 1.1% (n = 290,000). Neuropeptides B/W receptor type 1 (Homo sapiens), P48145. inhibition, % at 4.4 µM. GPR7-expressing cells, fluorescence antagonist assay; in the data active means inhibition above about 16%, passing the limit was not always enough;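 further: cells stimulated with the agonist NPW; 0% = agonist with vehicle and 100% = vehicle without agonist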
# Target sequence (P48145 whole entry, looked up): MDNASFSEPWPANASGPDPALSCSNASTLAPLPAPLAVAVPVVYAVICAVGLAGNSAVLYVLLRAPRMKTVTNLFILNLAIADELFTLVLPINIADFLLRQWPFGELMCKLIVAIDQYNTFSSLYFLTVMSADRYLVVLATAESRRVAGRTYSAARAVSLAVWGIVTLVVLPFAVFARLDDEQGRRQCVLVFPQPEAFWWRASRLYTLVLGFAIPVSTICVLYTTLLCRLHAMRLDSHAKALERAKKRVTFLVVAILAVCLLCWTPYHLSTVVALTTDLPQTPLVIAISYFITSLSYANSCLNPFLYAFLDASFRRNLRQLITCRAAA
# TAAR1 antagonist – human TAAR1 antagonists, primary screen, Fluo-8 calcium fluorescence, CHO RD-HGA16 cells; antagonist; AID 624466, 2012; inhibition, % at 3 µM; actives 1.5% (n = 360,000);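 active means inhibition above a per-plate cutoff, the mean inhibition of test compounds on that plate plus 3 SD, cut at about 49% in these data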;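 further: 0% = DMSO plus EC80 beta-PEA response and 100% = DMSO alone without agonist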
# Target sequence (Q96RJ0 whole entry, looked up): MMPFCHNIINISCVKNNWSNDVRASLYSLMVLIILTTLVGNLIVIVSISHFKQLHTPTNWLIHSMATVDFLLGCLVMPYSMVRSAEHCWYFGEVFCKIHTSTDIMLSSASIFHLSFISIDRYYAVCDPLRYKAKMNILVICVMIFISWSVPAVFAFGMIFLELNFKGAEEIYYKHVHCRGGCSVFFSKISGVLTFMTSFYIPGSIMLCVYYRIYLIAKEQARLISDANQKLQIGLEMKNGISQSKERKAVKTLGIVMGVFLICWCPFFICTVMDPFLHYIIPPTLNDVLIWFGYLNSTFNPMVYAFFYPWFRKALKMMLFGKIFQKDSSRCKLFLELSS
#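 System: CHO RD-HGA16 cells bearing hTAAR1. Reagent: EC80 β-phenethylamine stimulus. Schedule: seeding 17-24 h prior, 75-min 37 °C, 30-min RT dye loading. Signal: Fluo-8 intracellular calcium dye fluorescence, real-time kinetic reads. Read-out: % inhibition from peak post-agonist over basal fluorescence ratio. Benchmarks: vehicle wells and EC80 agonist wells. Replicates: n of 1.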
# TAAR1 agonist – human TAAR1 agonists, primary screen, Fluo-8 calcium fluorescence, CHO RD-HGA16 cells; actives 0.99% (n = 360,000); Trace amine-associated receptor 1 (Homo sapiens), Q96RJ0; vehicle wells 0%, saturating PEA agonist 100%; activation, % at 3 µM;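 active means activation above the mean activation of all test compounds in the run plus 3 SD, cut at about 38% in these data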
#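 System: CHO-derived RD-HGA16 cells with stable Gα16 and human TAAR1 / Times: 17-24 h plating, Fluo-8 75 min 37 °C, 30 min RT / Technique: calcium-sensitive Fluo-8 signal, excitation 470-495, emission 515-575 nm / Measure: % activation relative to PEA EC100 response / Benchmarks: DMSO and PEA EC100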
# CHO parental Ca – ATP-evoked calcium signal inhibitors, parental CHO, primary screen, counter-screen for OX1R antagonist project, cell-based, fluorescence, Fluo-8 calcium dye; inhibition, % at 5.6 µM; actives 0.63% (n = 330,000); parental CHO-K1, ATP-induced calcium, Fluo-8 fluorescence;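 active means inhibition above that plate's mean sample inhibition plus 3 SD, cut at about 26% in these data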;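 further: 0% = ATP-challenged DMSO wells and 100% = DMSO wells without ATP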
#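 Material – parental CHO cells · Reagent – ATP stimulus · Compound – single nominal dose of 5.6 µM per compound · Detection – Fluo-8 fluorescence · Read-out basis – percent inhibition of calcium signal · Controls – ATP-challenged DMSO wells low, unchallenged DMSO wells high · Repeats – no replicates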
# * = called active by the depositor; . = not tested or not shown.
SMILES,OX1R antag-1,OX1R antag-2,GPR7 antag,TAAR1 antagonist,TAAR1 agonist,CHO parental Ca
Cc1nc(N2CCN(c3ccccn3)CC2)c2c(C)c(C(=O)Nc3c(F)cc(F)cc3Br)sc2n1,-28,17,11,57*,3,-11
CCC(=O)NC(=S)Nc1ccc(NC(=O)c2ccc(Br)o2)cc1,-26,13,18*,0,-1,0
O=C(Nc1ccc(S(=O)(=O)Nc2ccccc2)cc1)c1ccc(CN2CCOCC2)cc1,20,22,50*,43,15,5
COCc1[nH]nc2c1C(c1cc(OC)c(O)c(OC)c1)C(C#N)=C(N)O2 (stereo not given),-6,76*,0,-8,14,-6
CCSc1nnc([C@H](Cc2ccccc2)NC(=O)OC(C)(C)C)o1,-31,14,-10,6,5,-19
O=C(O)c1cccc(Nc2ccc([N+](=O)[O-])c3nonc23)c1,-25,34*,-5,6,4,-2
O=C(O)c1[nH]c2ccc(Cl)cc2c1CC(=O)N1CCN(c2ccccc2)CC1,12,19,-9,-7,10,44*
Clc1ccc(COn2c(-c3ccccc3)nc3ccccc32)cc1,-5,54*,-10,19,6,-8
Cc1ccccc1NC(=O)c1ccc([N+](=O)[O-])o1,-4,70*,-8,6,1,4
COC(=O)c1c(-c2ccc(OC)cc2)sc2ccccc12,-15,19,.,.,.,-37
CC1C(=O)N(Cc2ccccc2F)c2ccccc2N1C(=O)c1c(F)cccc1F (stereo not given),27,15,29,52*,5,62*
Fc1ccc(-c2ccc(Nc3cccc(F)c3)nn2)cc1,0,13,-3,30,1,44*
O=C(Nc1cccc2ccccc12)c1ccccc1NS(=O)(=O)c1cccc2cccnc12,15,65,-1,4,2,-17
O=C1C=C(Nc2cccc3cccnc23)c2ccccc2C1=O,-10,64*,-11,-8,-1,-8
O=C(Cn1ncc2ccccc21)N1CCN(c2cccc(C(F)(F)F)c2)CC1,-7,-2,6,9,44*,-13
CCOC(=O)c1c(Nc2ccc(OC)cc2)n[nH]c1C,.,.,.,-1,-2,.
O=C(C1=COCCO1)N(Cc1nnc(-c2ccccc2Cl)o1)C1CC1,-13,1,.,8,3,-12
Cc1ccccc1S(=O)(=O)Oc1ccccc1C(=O)Oc1ccccc1,27,30,-4,21,10,39*
O=C(COc1ncnc2cc([N+](=O)[O-])ccc12)N(CCc1ccccc1)Cc1ccccc1,54*,12,-11,15,21,72*
NC(=O)c1ncn([C@@H]2O[C@H](C(=O)N[C@H](Cc3c[nH]c4ccccc34)C(=O)N3CCN(C(=O)N4CCOCC4)CC3)[C@@H](O)[C@H]2O)n1,.,.,.,-25,2,.
O=C(CSc1cccc2cccnc12)Nc1ccc(S(=O)(=O)N2CCOCC2)cc1,17,16,-10,-7,2,38*
COC(=O)C1=C(C)N(Cc2ccc(C(F)(F)F)cc2)C(=NCc2ccccc2C(F)(F)F)NC1c1ccc(F)cc1 (stereo not given),.,.,.,45,8,.
Cc1c(C(=O)NN)nn(-c2ccc(F)cc2)c(=O)c1C#N,-10,48*,6,-4,4,0
COc1ccc(NC(=O)c2ccc3ccccc3c2)cc1,-3,11,14,3,16,42*
CSc1ccccc1NC(=O)CO/N=C(\C)c1cc2ccccc2o1,-38,23,-2,30,11,-22
SMILES,OX1R antag-1,OX1R antag-2,GPR7 antag,TAAR1 antagonist,TAAR1 agonist,CHO parental Ca
COc1cccc2c1C(=O)c1c(O)c3c(c(O)c1C2=O)CC(O)(C(C)=O)CC3OC1CC(N(C)C)C(O)C(C)O1 (stereo not given),.,.,.,5,4,.
O=c1[nH][nH]c(C(F)(F)F)c1C=NCc1ccc(Cl)cc1,-14,15,-12,9,24,-5
NC(CCc1ccccc1)c1csc(Nc2ccc(C(=O)NCCO)cc2)n1 (stereo not given),.,.,.,1,2,.
O=C(N/N=C/c1cc(Br)cc(Cl)c1O)c1ccc2c(c1)OCO2,-18,22,.,-4,8,-5
CC(=O)c1ccc(NC(=O)Nc2ccc(NS(=O)(=O)c3ccc(C)cc3)cc2)cc1,24,10,11,56*,6,-3
CN(Cc1ccccc1)C(=O)c1ccc(Nc2nc(C(N)Cc3ccccc3)cs2)nc1 (stereo not given),.,.,.,45,45*,.
O=C(Nc1cccc(Cl)c1)C1C2CCC3C(CCC21)C3(Cl)Cl (stereo not given),4,35,42*,14,4,-16
COc1ccc(C(=O)c2oc3ccccc3c2N)cc1,-5,36,-10,23,9,-10
COc1ccccc1NC(=O)OC[C@@H]1CSCCS(=O)(=O)N1,.,.,.,17,1,.
Cc1oc(-c2ccc(Cl)cc2)nc1CS(=O)CC(=O)NCc1ccccn1 (stereo not given),-29,9,-17,-32,-2,-16
O=[N+]([O-])c1ccc(S(=O)(=O)NCCc2cn3ccccc3n2)cc1,-11,42*,-7,-11,0,-8
CCN(CCNC(=O)C1CCN(Cc2nc(-c3cccc(Cl)c3)oc2C)CC1)c1ccccc1,-10,10,7,-3,39*,-4
Cc1c(-n2c(O)c(C3=c4ccccc4=NC3=O)sc2=O)c(=O)n(-c2ccccc2)n1C,-13,15,-8,6,13,-6
O=[n+]1c2c(n([O-])c3cc(F)c(N4CCCC4)cc31)CCCC2,0,52*,-6,8,20,5
Cc1ccc(CN2CCSc3ccc(C(=O)N4CCOCC4)cc32)cc1,-36,15,-17,.,.,-30
COc1ccccc1-n1c(Cc2cccc3ccccc23)nnc1SCC(=O)O,.,.,.,-4,0,.
CCC(CC)N=C1NS(=O)(=O)c2cc([N+](=O)[O-])ccc21,-7,55*,-6,7,3,-12
CC(C)(C)CC(C)(C)N=C1NS(=O)(=O)c2cc([N+](=O)[O-])ccc21,-1,34,-13,-5,12,-13
Nc1[nH]c(C(=O)c2ccccc2)c(-c2ccc(Cl)cc2)c1C(=O)c1c[nH]c2ccc(F)cc12,.,.,.,-33,5,.
O=[N+]([O-])c1ccc2nc(-c3ccc(Cl)cc3)[nH]c2c1,12,25,24*,21,35,20
